Like-named read-outs stand apart in the source and are kept apart here. Marks after values point to notes of the source that are not given here.
Tests used:
[1] = Follow-up exploratory clinical study: plasma pharmacokinetics; assay type: in vivo, human; conditions: follow-up study; for AUC0–48h green tea/baseline ratio (90% CI) / Cmax,1 green tea/baseline ratio (90% CI): acute green tea vs baseline; for AUC0–48h, geometric mean (CV%) / t max,1, median (range) / Cmax: plasma; for Cmax: read-out: Cmax,1, geometric mean (CV%)
In short: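 Six healthy adults (3 male, 3 female) in sequential arms ≥7 days apart: oral test compound with water, then with acute brewed green tea, then tea alone. Plasma sampled 0–48 h at the main-study times. Analysed by UHPLC–MS/MS for parent and glucuronides. […] Green tea/baseline ratios on log-transformed data, paired two-tailed t-test.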

[2] = assay type: in vivo, human; conditions: for AUC0–96h, geometric mean (CV%) / AUC0–48h, geometric mean (CV%) / t 1/2, geometric mean (CV%) / t max,1, median (range): plasma, raloxifene 60 mg oral
In short: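 Open-label fixed-sequence crossover in 16 healthy adults (8 male, 8 female), arms ≥7 days apart, fasted from midnight. Oral 60 mg test compound tablet with 240 mL water at 50°C (baseline) or brewed green tea. Acute: tea (one bag, 240 mL water, 80°C, 3 min, cooled to 50°C) given with dose, then at 4 and 8 h. Chronic: tea three times daily for 4 days, then day 5 as acute.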

[3] = 16 healthy adults, baseline (water)

SMILES | Metabolite‐to‐parent AUC0–48h ratio, geometric mean (CV%) ([1]; acute green tea) | AUC0–48h green tea/baseline ratio (90% CI) [1] | Cmax,1 green tea/baseline ratio (90% CI) [1] | Metabolite‐to‐parent AUC0–48h ratio, geometric mean (CV%) ([1]; baseline) | AUC0–48h, geometric mean (CV%) ([1]; acute green tea) | t max,1, median (range) ([1]; acute green tea) | t max,1, median (range) ([1]; baseline) | AUC0–48h, geometric mean (CV%) ([1]; six healthy adults, baseline) | Cmax ([1]; acute green tea) | Cmax ([1]; baseline) | Metabolite‐to‐parent AUC0–96h ratio, geometric mean (CV%) ([2]; acute green tea) | AUC0–48h green tea/baseline ratio (90% CI) ([2]; acute green tea vs baseline) | AUC0–96h green tea/baseline ratio (90% CI) ([2]; acute green tea vs baseline) | Cmax,1 green tea/baseline ratio (90% CI) ([2]; acute green tea vs baseline) | t 1/2 green tea/baseline ratio (90% CI) ([2]; acute green tea vs baseline) | Metabolite‐to‐parent AUC0–96h ratio, geometric mean (CV%) ([2]; baseline (water)) | Metabolite‐to‐parent AUC0–96h ratio, geometric mean (CV%) ([2]; chronic green tea) | AUC0–48h green tea/baseline ratio (90% CI) ([2]; chronic green tea vs baseline) | AUC0–96h green tea/baseline ratio (90% CI) ([2]; chronic green tea vs baseline) | Cmax,1 green tea/baseline ratio (90% CI) ([2]; chronic green tea vs baseline) | further results
O=C(c1ccc(OCCN2CCCCC2)cc1)c1c(-c2ccc(O[C@@H]3O[C@H](C(=O)O)[C@@H](O)[C@H](O)[C@H]3O)cc2)sc2cc(O)ccc12 [Raloxifene 4′‐glucuronide, raloxifene 4′‐glucuronide] | 184 (25) | 0.93 (0.81–1.06) | 0.79 (0.68–0.93) | 179 (23) | 1368 (50) ^* nM‐h | 1 (0.5–1) h | 1.25 (1–3) h | 1473 (50) nM‐h | 75 nM | 94.4 nM | 161 (36) | 0.54 (0.43–0.68) | 0.57 (0.45–0.73) | 0.42 (0.31–0.57) | 0.91 (0.72–1.16) | 160 (34) | 159 (34) | 0.57 (0.43–0.76) | 0.65 (0.51–0.82) | 0.46 (0.31–0.70) | t 1/2 green tea/baseline ratio (90% CI) ([2]; chronic green tea vs baseline): 0.92 (0.72–1.18); AUC0–96h, geometric mean (CV%) [2, 3]: 2350 (45) nM‐h; AUC0–48h, geometric mean (CV%) ([2]; acute green tea): 1080 (55) nM‐h; AUC0–96h, geometric mean (CV%) ([2]; acute green tea): 1350 (69)** nM‐h; t 1/2, geometric mean (CV%) ([2]; acute green tea): 15.9 (66) h; t max,1, median (range) ([2]; acute green tea): 1.5 (0.5–6) h; AUC0–48h, geometric mean (CV%) ([2]; baseline (water)): 1990 (48) nM‐h; t 1/2, geometric mean (CV%) ([2]; baseline (water)): 17.0 (57)^b h; t max,1, median (range) ([2]; baseline (water)): 1.25 (0.25–4) h; AUC0–48h, geometric mean (CV%) ([2]; chronic green tea): 1134 (56) nM‐h; AUC0–96h, geometric mean (CV%) ([2]; chronic green tea): 1520 (76)* nM‐h; t 1/2, geometric mean (CV%) ([2]; chronic green tea): 15.6 (48)^b h; t max,1, median (range) ([2]; chronic green tea): 1.25 (0.5–3) h
O=C(c1ccc(OCCN2CCCCC2)cc1)c1c(-c2ccc(O)cc2)sc2cc(O[C@@H]3O[C@H](C(=O)O)[C@@H](O)[C@H](O)[C@H]3O)ccc12 [Raloxifene 6‐glucuronide, raloxifene 6‐glucuronide] | 22 (50) | 0.88 (0.73–1.06) | 0.73 (0.60–0.88) | 23 (47) | 166 (61) nM‐h | 1 (1–3) h | 1.25 (1–3) h | 189 (46) nM‐h | 6.85 nM | 9.39 nM | 39 (43) | 0.57 (0.45–0.74) | 0.60 (0.47–0.77) | 0.38 (0.23–0.63) | 1.08 (0.90–1.31) | 37 (45) | 37 (44) | 0.59 (0.43–0.79) | 0.67 (0.53–0.86) | 0.50 (0.35–0.73) | t 1/2 green tea/baseline ratio (90% CI) ([2]; chronic green tea vs baseline): 0.92 (0.76–1.12); AUC0–96h, geometric mean (CV%) [2, 3]: 535 (48) nM‐h; AUC0–48h, geometric mean (CV%) ([2]; acute green tea): 255 (68) nM‐h; AUC0–96h, geometric mean (CV%) ([2]; acute green tea): 324 (79)* nM‐h; t 1/2, geometric mean (CV%) ([2]; acute green tea): 20.5 (36)^b h; t max,1, median (range) ([2]; acute green tea): 1.5 (0.5–4) h; AUC0–48h, geometric mean (CV%) ([2]; baseline (water)): 444 (56) nM‐h; t 1/2, geometric mean (CV%) ([2]; baseline (water)): 18.9 (40)^b h; t max,1, median (range) ([2]; baseline (water)): 1.5 (1–4) h; AUC0–48h, geometric mean (CV%) ([2]; chronic green tea): 261 (57) nM‐h; AUC0–96h, geometric mean (CV%) ([2]; chronic green tea): 360 (78) nM‐h; t 1/2, geometric mean (CV%) ([2]; chronic green tea): 17.8 (46)^c h; t max,1, median (range) ([2]; chronic green tea): 1.5 (1–6) h
